Among the data in ChEMBL document CHEMBL1240465, “Prenylflavonoids and prenyl/alkyl-phloroacetophenones: synthesis and antitumour biological evaluation” (Eur J Med Chem, 2010) are IC50 values, retold here.

Holding throughout (type): functional, cell-based
One assay deals with HeLa. The assay is described as follows: Cytotoxicity against human HeLa cells after 72 hrs by XTT assay. The gist of the method: (§1)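 Cells grown in DMEM (A549, HT-29, HeLa) or RPMI1640 (HL-60), both with 10% heat-inactivated fetal bovine serum, were exposed to compound across a concentration range for 72 h at 37 °C in humidified air/CO₂ (19/1), then read by XTT. Measurements were in triplicate. IC50 is the concentration giving 50% proliferation inhibition versus untreated controls, reported as mean ± S.D. of three independent determinations.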
In general terms: Tetrazolium dyes change colour on reduction, which living cells bring about.

The test system of another assay is A549. In words: Cytotoxicity against human A549 cells after 72 hrs by XTT assay. The settings on record: A549, 72 h. The gist of the method: as §1
A further assay relates to HT-29. The assay is described as follows: Cytotoxicity against human HT-29 cells after 72 hrs by XTT assay. The settings on record: HT-29, 72 h. The procedure, abridged:
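Cells grown in DMEM (A549, HT-29, HeLa) or RPMI1640 (HL-60), both with 10% heat-inactivated fetal bovine serum, were exposed to compound across a concentration range for 72 h at 37 °C in humidified air/CO₂ (19/1), then read by XTT. Measurements were in triplicate.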

For the molecule `C=C1CC[C@H]2C(C)(C)CCC[C@]2(C)[C@H]1CC/C(C)=C/Cc1c(O)cc(O)c2c(=O)c(O)c(-c3ccc(OC)cc3)oc12`, the IC50 in the assay on HeLa, in the assay with A549 and in the assay on HT-29 was > 100 µM in each case.

Regarding `C=C1CC[C@H]2C(C)(C)CCC[C@]2(C)[C@H]1CC/C(C)=C/COc1cc(O)c2c(=O)c(O)c(-c3ccc(O)cc3)oc2c1`, the IC50 in the assay with HeLa, with A549 and in the assay with HT-29 was > 100 µM each time.

Take `COc1ccc(-c2oc3cc(O)cc(O)c3c(=O)c2O)cc1` [KAEMPFERIDE]: the results for the IC50 in the assay on HeLa, in the assay on A549 and in the assay with HT-29 were 23 µM, 22 µM and 32 µM, respectively.

On to `C=C1CC[C@H]2C(C)(C)CCC[C@]2(C)[C@H]1CC/C(C)=C/COc1cc(O)c2c(=O)c(O)c(-c3ccc(OC)cc3)oc2c1`, for which the IC50 with HeLa, in the assay on A549 and in the assay on HT-29 was > 100 µM throughout.

Take `CC(C)=CCC/C(C)=C/COc1c(-c2ccc(O)cc2)oc2cc(O)cc(O)c2c1=O`: the IC50 in the assay with HeLa stood at 23 µM; with A549 it was 27 µM; in the assay on HT-29, 25 µM.

In the case of `COc1ccc(-c2oc3cc(O)cc(O)c3c(=O)c2OC)cc1` [ERMANIN], the IC50 in the assay with HeLa worked out at 31 µM; with A549, 31 µM; in the assay with HT-29, 32 µM.

In the case of `C=C1CC[C@H]2C(C)(C)CCC[C@]2(C)[C@H]1CC/C(C)=C/COc1cc(O)c2c(=O)c(OC/C=C(\C)CC[C@H]3C(=C)CC[C@H]4C(C)(C)CCC[C@]34C)c(-c3ccc(OC)cc3)oc2c1`, the IC50 in the assay with HeLa, with A549 and in the assay with HT-29 was > 100 µM throughout.

As for `CC(C)=CCC/C(C)=C/Cc1c(O)cc2oc(-c3ccc(O)cc3)c(O)c(=O)c2c1O` [MACARANGIN], the IC50 in the assay on HeLa, in the assay on A549 and with HT-29 was > 100 µM in each case.

`CC(C)=CCC/C(C)=C/COc1cc2oc(-c3ccccc3)cc(=O)c2c(O)c1C/C=C(\C)CCC=C(C)C`: the IC50 in the assay with HeLa is 30 µM; in the assay with A549, 32 µM; in the assay on HT-29, 32 µM.

As to `CC(C)=CCC/C(C)=C/COc1c(C/C=C(\C)CCC=C(C)C)c(O)c2c(=O)cc(-c3ccccc3)oc2c1C/C=C(\C)CCC=C(C)C`, the IC50 in the assay on HeLa was 30 µM; with A549, 29 µM; with HT-29, 32 µM.

Consider `O=c1cc(-c2ccccc2)oc2cc(O)cc(O)c12` [CHRYSIN], for which the IC50 with HeLa was 29 µM; in the assay with A549 it was > 100 µM; in the assay on HT-29, > 100 µM.

As to `CC(C)=CCC/C(C)=C/Cc1c(O)cc2oc(-c3ccccc3)cc(=O)c2c1O`, the values for the IC50 in the assay with HeLa, in the assay on A549 and in the assay with HT-29 were 32 µM, 32 µM and 33 µM, respectively.

For the molecule `C=C1CC[C@H]2C(C)(C)CCC[C@]2(C)[C@H]1CC/C(C)=C/COc1c(-c2ccc(O)cc2)oc2cc(O)cc(O)c2c1=O`, the IC50 in the assay on HeLa is 27 µM; in the assay on A549 it was 26 µM; with HT-29, 30 µM.

For `C=C1CC[C@H]2C(C)(C)CCC[C@]2(C)[C@H]1CC/C(C)=C/Cc1c(O)cc2oc(-c3ccc(O)cc3)c(O)c(=O)c2c1O` [DENTICULAFLAVONOL], the IC50 with HeLa, in the assay on A549 and in the assay with HT-29 was > 100 µM throughout.

In the case of `COc1cccc2c1C(=O)c1c(O)c3c(c(O)c1C2=O)C[C@@](O)(C(=O)CO)C[C@@H]3O[C@H]1C[C@H](N)[C@H](O)[C@H](C)O1` [DOXORUBICIN], the IC50 in the assay with HeLa amounted to 0.29 µM; in the assay on A549 it was 0.26 µM.

Take `COc1ccc(-c2oc3cc(OC)cc(O)c3c(=O)c2OC)cc1`: the IC50 was determined as 28 µM with HeLa, 30 µM with A549 and 26 µM with HT-29.

For the molecule `CC(C)=CCC/C(C)=C/Cc1c(O)cc(O)c2c(=O)c(O)c(-c3ccc(O)cc3)oc12`, the IC50 is 30 µM with HeLa, 26 µM with A549 and 30 µM in the assay on HT-29.

Regarding `CC(C)=CCC/C(C)=C/COc1cc(O)c2c(=O)c(OC/C=C(\C)CCC=C(C)C)c(-c3ccc(O)cc3)oc2c1`, the IC50 in the assay on HeLa is > 100 µM; in the assay with A549, > 100 µM; in the assay on HT-29, 31 µM.

The IC50 is the concentration that gives 50% inhibition.
